Data: BindingDB's records for doi:10.1016/j.bmc.2008.06.044 (University of Montreal, 2008)
pIC50: −log10 of the molar value.

Assays:
[1] = Inhibition of recombinant galectin 3 in human O type red blood cells by hemagglutinination assay
[2] = Inhibition of recombinant galectin 1 in human O type red blood cells by hemagglutinination assay
Galectin-3 = Galectin-3 (Homo sapiens, UniProt P17931); assay: Inhibition of recombinant galectin 3 in human O type red blood cells by hemagglutinination assay
Summary of the method: (§1)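 Human type O erythrocytes were fixed with 3% glutaraldehyde in PBS containing 0.0025% NaN3, then used at 0.0025% final. Galectin at 1 µM was incubated with the RBCs, with or without a range of inhibitor concentrations, at 37 °C for 30 min. RBC aggregation was then scored, in triplicate.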

Galectin-1 = Galectin-1 (Homo sapiens, UniProt P09382); assay: Inhibition of recombinant galectin 1 in human O type red blood cells by hemagglutinination assay
Summary of the method: as §1

Galectin-1, sequence (P09382 whole entry): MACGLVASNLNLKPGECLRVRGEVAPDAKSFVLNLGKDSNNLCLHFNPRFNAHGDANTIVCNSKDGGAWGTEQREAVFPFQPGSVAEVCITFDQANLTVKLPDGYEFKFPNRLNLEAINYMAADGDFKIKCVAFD
Galectin-3, sequence (P17931 whole entry): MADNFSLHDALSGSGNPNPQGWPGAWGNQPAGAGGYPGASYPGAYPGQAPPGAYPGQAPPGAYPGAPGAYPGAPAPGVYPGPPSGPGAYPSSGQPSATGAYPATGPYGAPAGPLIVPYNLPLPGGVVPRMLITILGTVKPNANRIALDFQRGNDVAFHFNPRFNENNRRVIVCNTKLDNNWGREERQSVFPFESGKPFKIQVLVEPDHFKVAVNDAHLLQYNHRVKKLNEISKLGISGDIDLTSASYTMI

Row | SMILES | pIC50 [1] | pIC50 [2] | pIC50 (Galectin-3) | pIC50 (Galectin-1)
1 | CC(=O)C[C@@H]1O[C@H](CO)[C@H](O)[C@H](O)[C@H]1O [1-((2S,3R,4R,5R,6R)-3,4,5-trihydroxy-6-(hydroxymethyl)-tetrahydro-2H-pyran-2-yl)propan-2-one] | 2.30 | < 2.30 | – | –
2 | C=C(C[C@@H]1O[C@H](CO)[C@H](O)[C@H](O)[C@H]1O)c1cccc([N+](=O)[O-])c1 [(2R,3R,4R,5R,6S)-2-(hydroxymethyl)-6-(2-(3-nitrophenyl)allyl)-tetrahydro-2H-pyran-3,4,5-triol] | < 2.30 | 2.30 | – | –
3 | C=C(C[C@@H]1O[C@H](CO)[C@H](O)[C@H](O)[C@H]1O)c1ccc(OC)cc1 [(2R,3R,4R,5R,6S)-2-(hydroxymethyl)-6-(2-(4-methoxyphenyl)allyl)-tetrahydro-2H-pyran-3,4,5-triol] | 2.30 | < 2.30 | – | –
4 | C/C=C/[C@@H]1O[C@H](CO)[C@H](O)[C@H](O)[C@H]1O [(2R,3R,4R,5R,6S,E)-2-(hydroxymethyl)-6-(prop-1-enyl)-tetrahydro-2H-pyran-3,4,5-triol] | < 2.30 | < 2.30 | – | –
5 | OC[C@@H]1O[C@H](n2cc(CS[C@@H]3O[C@H](CO)[C@H](O)[C@H](O)[C@H]3O)nn2)[C@@H](O)[C@H](O)[C@@H]1O [(2R,3R,4S,5R,6S)-2-(hydroxymethyl)-6-((1-((2S,3S,4R,5S,6S)-3,4,5-trihydroxy-6-(hydroxymethyl)-tetrahydro-2H-pyran-2-yl)-1H-1,2,3-triazol-4-yl)methylthio)-tetrahydro-2H-pyran-3,4,5-triol] | 2.60 | < 2.30 | – | –
6 | C#CCS[C@@H]1O[C@H](CO)[C@H](O)[C@H](O)[C@H]1O [(2R,3R,4S,5R,6S)-2-(hydroxymethyl)-6-(prop-2-ynylthio)-tetrahydro-2H-pyran-3,4,5-triol] | 2.60 | < 2.30 | – | –
7 | OC[C@@H]1O[C@H](SCC#Cc2ccc(C#CCS[C@@H]3O[C@H](CO)[C@H](O)[C@H](O)[C@H]3O)cc2)[C@@H](O)[C@H](O)[C@@H]1O [(2R,3S,4S,5R,6S)-2-(hydroxymethyl)-6-(3-(4-(3-((2R,3S,4R,5S,6S)-3,4,5-trihydroxy-6-(hydroxymethyl)-tetrahydro-2H-pyran-2-ylthio)prop-1-ynyl)phenyl)prop-2-ynylthio)-tetrahydro-2H-pyran-3,4,5-triol] | < 2.30 | 2.60 | – | –
8 | OC[C@H]1O[C@@H](C/C=C/c2cccc(/C=C/C[C@@H]3O[C@H](CO)[C@H](O)[C@H](O)[C@H]3O)c2)[C@H](O)[C@@H](O)[C@H]1O [(2S,3R,4R,5R,6R)-2-((12S,14R,15R,16R,17R,E)-3-((E)-3-((2S,3R,4R,5R,6R)-3,4,5-trihydroxy-6-(hydroxymethyl)-tetrahydro-2H-pyran-2-yl)prop-1-enyl)cinnamyl)-6-(hydroxymethyl)-tetrahydro-2H-pyran-3,4,5-triol] | < 2.30 | 2.30 | – | –
9 | OC[C@H]1O[C@@H](C/C=C/c2ccccc2)[C@H](O)[C@@H](O)[C@H]1O [(2S,3R,4R,5R,6R)-2-cinnamyl-6-(hydroxymethyl)-tetrahydro-2H-pyran-3,4,5-triol] | < 2.30 | < 2.30 | – | –
10 | OC[C@@H]1O[C@H](O[C@@H]2[C@@H](O)[C@H](O)[C@@H](n3cc(CS[C@@H]4O[C@H](CO)[C@H](O)[C@H](O)[C@H]4O)nn3)O[C@H]2CO)[C@@H](O)[C@H](O)[C@@H]1O [(2S,3R,4S,5R,6R)-2-((1-((2S,3S,4S,5R,6S)-3,4-dihydroxy-6-(hydroxymethyl)-5-((2R,3S,4R,5S,6S)-3,4,5-trihydroxy-6-(hydroxymethyl)-tetrahydro-2H-pyran-2-yloxy)-tetrahydro-2H-pyran-2-yl)-1H-1,2,3-triazol-4-yl)methylthio)-6-(hydroxymethyl)-tetrahydro-2H-pyran-3,4,5-triol] | 3.22 | 3.52 | – | –
11 | OC[C@@H]1O[C@H](n2cc(CS[C@@H]3O[C@H](CO)[C@@H](O[C@@H]4O[C@H](CO)[C@H](O)[C@H](O)[C@H]4O)[C@H](O)[C@H]3O)nn2)[C@@H](O)[C@H](O)[C@@H]1O [(2S,3R,4S,5R,6R)-2-((2R,3S,4R,5R,6S)-4,5-dihydroxy-2-(hydroxymethyl)-6-((1-((2S,3S,4R,5S,6S)-3,4,5-trihydroxy-6-(hydroxymethyl)-tetrahydro-2H-pyran-2-yl)-1H-1,2,3-triazol-4-yl)methylthio)-tetrahydro-2H-pyran-3-yloxy)-6-(hydroxymethyl)-tetrahydro-2H-pyran-3,4,5-triol] | 3.52 | 3.22 | – | –
12 | C#CCS[C@@H]1O[C@H](CO)[C@@H](O[C@@H]2O[C@H](CO)[C@H](O)[C@H](O)[C@H]2O)[C@H](O)[C@H]1O [(2S,3R,4S,5R,6R)-2-((2R,3S,4R,5R,6S)-4,5-dihydroxy-2-(hydroxymethyl)-6-(prop-2-ynylthio)-tetrahydro-2H-pyran-3-yloxy)-6-(hydroxymethyl)-tetrahydro-2H-pyran-3,4,5-triol] | 3.52 | 3.22 | – | –
13 | OC[C@@H]1O[C@H](O[C@@H]2[C@@H](O)[C@H](O)[C@@H](SCC#CC#CCS[C@@H]3O[C@H](CO)[C@@H](O[C@@H]4O[C@H](CO)[C@H](O)[C@H](O)[C@H]4O)[C@H](O)[C@H]3O)O[C@H]2CO)[C@@H](O)[C@H](O)[C@@H]1O [(2S,3R,4S,5R,6R)-2-((2R,3S,4R,5R,6S)-6-(6-((2R,3S,4S,5R,6S)-3,4-dihydroxy-6-(hydroxymethyl)-5-((2R,3S,4R,5S,6S)-3,4,5-trihydroxy-6-(hydroxymethyl)-tetrahydro-2H-pyran-2-yloxy)-tetrahydro-2H-pyran-2-ylthio)hexa-2,4-diynylthio)-4,5-dihydroxy-2-(hydroxymethyl)-tetrahydro-2H-pyran-3-yloxy)-6-(hydroxymethyl)-tetrahydro-2H-pyran-3,4,5-triol] | 3.80 | 3.52 | – | –
14 | OC[C@@H]1O[C@H](O[C@@H]2[C@@H](O)[C@H](O)[C@@H](n3cc(CS[C@@H]4O[C@H](CO)[C@@H](O[C@@H]5O[C@H](CO)[C@H](O)[C@H](O)[C@H]5O)[C@H](O)[C@H]4O)nn3)O[C@H]2CO)[C@@H](O)[C@H](O)[C@@H]1O [(2S,3R,4S,5R,6R)-2-((2R,3S,4R,5R,6S)-6-((1-((2S,3S,4S,5R,6S)-3,4-dihydroxy-6-(hydroxymethyl)-5-((2R,3S,4R,5S,6S)-3,4,5-trihydroxy-6-(hydroxymethyl)-tetrahydro-2H-pyran-2-yloxy)-tetrahydro-2H-pyran-2-yl)-1H-1,2,3-triazol-4-yl)methylthio)-4,5-dihydroxy-2-(hydroxymethyl)-tetrahydro-2H-pyran-3-yloxy)-6-(hydroxymethyl)-tetrahydro-2H-pyran-3,4,5-triol] | 3.80 | 3.52 | – | –
15 | COC(=O)/C=C/C[C@@H]1O[C@H](CO)[C@H](O)[C@H](O)[C@H]1O [(E)-Methyl 4-(beta-D-galactopyranosyl)-but-2-enoate] | 2.30 | 2.30 | – | –
16 | OC[C@@H]1O[C@H](SCC#CC#CCS[C@@H]2O[C@H](CO)[C@H](O)[C@H](O)[C@H]2O)[C@@H](O)[C@@H](O)[C@@H]1O [Dimeric galactoside] | < 2.30 | 2.30 | – | –
17 | OC[C@H]1O[C@H](O)[C@H](O)[C@@H](O)[C@H]1O [GALACTOSE] | – | – | 1.30 | 1.30
